ChEMBL document CHEMBL1122393, “Potent antagonists of the antidiuretic responses to arginine-vasopressin based on modifications of [1-(beta-mercapto-beta,beta-cyclopentamethylenepropionic acid),2-D- phenylalanine,4-valine]arginine-vasopressin at position 4” (J Med Chem, 1983)
Numbered stars: 1 amine (or outer) side, 2 acyl side, 3 side chain; on linkers, the order of the positions; unused ones are H or OH. Bridge positions count the residues as written; N and C are the ends. Square brackets hold non-standard residues; d marks the D form. Peptide text beside a SMILES is read from it. X1 = O=C(CC1(S[*:2])CCCCC1)[*:1]

What was measured:
Rattus norvegicus [1] = organism: Rattus norvegicus; assay: Effective dose of compound was determined for antiantidiuretic potency in rats; format: functional, Urine
Outline: (§1)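 Antidiuretic assay in rats under ethanol anaesthesia, with the USP posterior pituitary reference standard as agonist, given intravenously. The standard was injected 20 min after antagonist, or 10 min for analogues without agonism. Two antagonist doses were used, and the effective dose (nmol/kg) was log-interpolated as the dose reducing the 2x-unit response to the 1x-unit response. In vivo pA2 = −log(effective dose/estimated volume of distribution).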

Rattus norvegicus [2] = organism: Rattus norvegicus; assay: Effective dose of compound was determined for anti-vasopressor potency in rat; format: functional
Outline: (§2)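 Intravenous vasopressor assay in phenoxybenzamine-treated rats under urethane anaesthesia, with the USP posterior pituitary reference standard as agonist. Each antagonist was given at two doses. The effective dose (nmol/kg) is the dose that cuts the response to 2x units of agonist to the response to 1x unit given before antagonist. It was interpolated on a log scale between the two doses.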

[3] = Ratio of anti-vasopressor ED to antidiuretic ED was determined; format: functional, Urine
Outline: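 Ratio computed as antivasopressor effective dose divided by antiantidiuretic effective dose. Both effective doses come from intravenous rat assays and are defined as the dose (nmol/kg) that reduces the 2x-unit agonist response to the 1x-unit response.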

Rattus norvegicus [4] = assay: The compound tested in vivo for anti-vasopressor potency in rats; format: functional, organism-based; conditions: read-out: pA2 (converted); outline: as §2
Rattus norvegicus [5] = assay: In vivo antiantidiuretic potency of compound was determined in rats; format: functional, organism-based; conditions: Urine, read-out: pA2 (converted); outline: as §1
Rattus norvegicus [6] = organism: Rattus norvegicus; assay: In vitro anti-oxytocic potency of compound in rat uterus in presence of 0.5 mM of Mg; format: functional; conditions: read-out: pA2 (converted)
Outline: (§3)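 Oxytocic antagonism on isolated rat uteri, with the USP posterior pituitary reference standard as agonist. Potency is expressed as a pA2 value.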

Rattus norvegicus [7] = organism: Rattus norvegicus; assay: In vitro anti-oxytocic potency of compound in rat uterus in absence of Mg; format: functional; conditions: read-out: pA2 (converted); outline: as §3
Rattus norvegicus [8] = assay: (§4) In vivo anti-oxytocic potency of compound was determined in rat uterus; format: functional
Outline: (§5)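 Rat uterus in situ, with synthetic oxytocin as agonist. Two antagonist doses were used, and the effective dose (nmol/kg) was interpolated on a log scale as the dose reducing the 2x-unit response to the 1x-unit response.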

[9] = Ratio of anti-oxytocic ED to antidiuretic ED was determined; format: functional, Urine
Outline: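 Ratio computed as antioxytocic effective dose divided by antiantidiuretic effective dose. Both effective doses are defined as the dose (nmol/kg) that reduces the 2x-unit agonist response to the 1x-unit response.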

Rattus norvegicus [10] = assay: as §4; format: functional, organism-based; conditions: read-out: pA2 (converted); outline: as §5
Rattus norvegicus [11] = organism: Rattus norvegicus; assay: Effective dose of compound was determined for antiantidiuretic potency in rats; Weak agonist; format: functional, organism-based; conditions: Urine, filed as partial agonist
Outline: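 Intravenous antidiuretic assay in rats under ethanol anesthesia. The agonist was the USP posterior pituitary reference standard, injected 20 min after the antagonist to allow recovery from initial antidiuretic responses. Antagonist was given at high and low doses. The effective dose (nmol/kg) reduces the response to 2x units of agonist to that of 1x unit given before antagonist, log-interpolated.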

Rattus norvegicus [12] = organism: Rattus norvegicus; assay: Effective dose of compound was determined for anti-vasopressor potency in rat; Weak agonist; format: functional, organism-based; conditions: filed as partial agonist

With NC(=O)CNC(=O)[C@H](CCCN=C(N)N)NC(=O)[C@@H]1CCCN1C(=O)[C@@H]1CSSC2(CCCCC2)CC(=O)N[C@H](Cc2ccccc2)C(=O)N[C@@H](Cc2ccccc2)C(=O)NCC(=O)N[C@@H](CC(N)=O)C(=O)N1 the ED (Rattus norvegicus [1]) was 97 nM/kg, the ED (Rattus norvegicus [2]) was 11 nM/kg and the ED ratio [3] was 0.11. For the same molecule, the Kb (Rattus norvegicus [4]) was 162 nM, the Kb (Rattus norvegicus [5]) was 1410 nM and the Kb (Rattus norvegicus [6]) was 46.8 nM. The Kb (Rattus norvegicus [7]) was 17.4 nM.
CC(C)[C@@H]1NC(=O)[C@H](Cc2ccccc2)NC(=O)[C@@H](Cc2ccccc2)NC(=O)CC2(CCCCC2)SSC[C@@H](C(=O)N2CCC[C@H]2C(=O)N[C@@H](CCCN=C(N)N)C(=O)NCC(N)=O)NC(=O)[C@H](CC(N)=O)NC1=O ([dF]FVNCPRG-NH2; linker N-5 via X1) gave an ED (Rattus norvegicus [8]) of 8.9 nM/kg, an ED (Rattus norvegicus [1]) of 0.67 nM/kg and an ED (Rattus norvegicus [2]) of 0.58 nM/kg. For the same molecule, the ED ratio [3] was 0.9.
With CCC[C@@H]1NC(=O)[C@H](Cc2ccccc2)NC(=O)[C@@H](Cc2ccccc2)NC(=O)CC2(CCCCC2)SSC[C@@H](C(=O)N2CCC[C@H]2C(=O)N[C@@H](CCCN=C(N)N)C(=O)NCC(N)=O)NC(=O)[C@H](CC(N)=O)NC1=O the ED (Rattus norvegicus [1]) was 6.9 nM/kg, the ED (Rattus norvegicus [2]) was 1.4 nM/kg and the ED ratio [3] was 0.2. For the same molecule, the Kb (Rattus norvegicus [4]) was 18.6 nM, the Kb (Rattus norvegicus [5]) was 102 nM and the Kb (Rattus norvegicus [6]) was 19.1 nM. For the same molecule, the Kb (Rattus norvegicus [7]) was 9.33 nM.
Work on NC(=O)CC[C@@H]1NC(=O)[C@H](Cc2ccccc2)NC(=O)[C@@H](Cc2ccccc2)NC(=O)CC2(CCCCC2)SSC[C@@H](C(=O)N2CCC[C@H]2C(=O)N[C@@H](CCCN=C(N)N)C(=O)NCC(N)=O)NC(=O)[C@H](CC(N)=O)NC1=O [listing 1 of 2 here] yielded an ED (Rattus norvegicus [8]) of 4 nM/kg, an ED (Rattus norvegicus [1]) of 4.3 nM/kg and an ED ratio [9] of 0.9. For the same molecule, the ED (Rattus norvegicus [2]) was 0.3 nM/kg and the ED ratio [3] was 0.07.
For NC(=O)CC[C@@H]1NC(=O)[C@H](Cc2ccccc2)NC(=O)[C@@H](Cc2ccccc2)NC(=O)CC2(CCCCC2)SSC[C@@H](C(=O)N2CCC[C@H]2C(=O)N[C@@H](CCCN=C(N)N)C(=O)NCC(N)=O)NC(=O)[C@H](CC(N)=O)NC1=O [listing 2 of 2 here], the Kb (Rattus norvegicus [10]) was 56.2 nM, the Kb (Rattus norvegicus [4]) was 4.47 nM and the Kb (Rattus norvegicus [5]) was 61.7 nM. The Kb (Rattus norvegicus [6]) was 3.72 nM and the Kb (Rattus norvegicus [7]) was 2.57 nM.
Work on C[C@@H]1NC(=O)[C@H](Cc2ccccc2)NC(=O)[C@@H](Cc2ccccc2)NC(=O)CC2(CCCCC2)SSC[C@@H](C(=O)N2CCC[C@H]2C(=O)N[C@@H](CCCN=C(N)N)C(=O)NCC(N)=O)NC(=O)[C@H](CC(N)=O)NC1=O yielded an ED (Rattus norvegicus [1]) of 2.2 nM/kg, an ED (Rattus norvegicus [2]) of 1.9 nM/kg and an ED ratio [3] of 0.9. For the same molecule, the Kb (Rattus norvegicus [4]) was 28.2 nM, the Kb (Rattus norvegicus [5]) was 30.2 nM and the Kb (Rattus norvegicus [6]) was 18.6 nM. For the same molecule, the Kb (Rattus norvegicus [7]) was 20.9 nM.
C[C@@H](O)[C@@H]1NC(=O)[C@H](Cc2ccccc2)NC(=O)[C@@H](Cc2ccccc2)NC(=O)CC2(CCCCC2)SSC[C@@H](C(=O)N2CCC[C@H]2C(=O)N[C@@H](CCCN=C(N)N)C(=O)NCC(N)=O)NC(=O)[C@H](CC(N)=O)NC1=O gave an ED (Rattus norvegicus [8]) of 3.2 nM/kg, a Kb (Rattus norvegicus [10]) of 44.7 nM and an ED (Rattus norvegicus [1]) of 1.7 nM/kg. The ED ratio [9] was 1.9, the ED (Rattus norvegicus [2]) was 2.9 nM/kg and the ED ratio [3] was 1.7. It also gave a Kb (Rattus norvegicus [4]) of 41.7 nM, a Kb (Rattus norvegicus [5]) of 24 nM and a Kb (Rattus norvegicus [6]) of 9.77 nM. The Kb (Rattus norvegicus [7]) was 9.12 nM.
Work on CCCC[C@@H]1NC(=O)[C@H](Cc2ccccc2)NC(=O)[C@@H](Cc2ccccc2)NC(=O)CC2(CCCCC2)SSC[C@@H](C(=O)N2CCC[C@H]2C(=O)N[C@@H](CCCN=C(N)N)C(=O)NCC(N)=O)NC(=O)[C@H](CC(N)=O)NC1=O yielded an ED (Rattus norvegicus [1]) of 5.6 nM/kg, an ED (Rattus norvegicus [2]) of 2.1 nM/kg and an ED ratio [3] of 0.4. The Kb (Rattus norvegicus [4]) was 30.2 nM, the Kb (Rattus norvegicus [5]) was 75.9 nM and the Kb (Rattus norvegicus [6]) was 16.6 nM. It also gave a Kb (Rattus norvegicus [7]) of 28.8 nM.
For CC(C)C[C@@H]1NC(=O)[C@H](Cc2ccccc2)NC(=O)[C@@H](Cc2ccccc2)NC(=O)CC2(CCCCC2)SSC[C@@H](C(=O)N2CCC[C@H]2C(=O)N[C@@H](CCCN=C(N)N)C(=O)NCC(N)=O)NC(=O)[C@H](CC(N)=O)NC1=O, the ED (Rattus norvegicus [1]) was 66 nM/kg, the ED (Rattus norvegicus [2]) was 1.3 nM/kg and the ED ratio [3] was 0.02. The Kb (Rattus norvegicus [4]) was 20 nM, the Kb (Rattus norvegicus [5]) was 851 nM and the Kb (Rattus norvegicus [6]) was 13.2 nM.
For NC(=O)CNC(=O)[C@H](CCCN=C(N)N)NC(=O)[C@@H]1CCCN1C(=O)[C@@H]1CSSC2(CCCCC2)CC(=O)N[C@H](Cc2ccccc2)C(=O)N[C@@H](Cc2ccccc2)C(=O)N[C@@H](CC2CCCCC2)C(=O)N[C@@H](CC(N)=O)C(=O)N1, the ED (Rattus norvegicus [1]) was 4.6 nM/kg, the ED (Rattus norvegicus [2]) was 9 nM/kg and the ED ratio [3] was 2. For the same molecule, the Kb (Rattus norvegicus [4]) was 200 nM, the Kb (Rattus norvegicus [5]) was 64.6 nM and the Kb (Rattus norvegicus [6]) was 25.7 nM. The Kb (Rattus norvegicus [7]) was 16.6 nM.
CC[C@@H]1NC(=O)[C@H](Cc2ccccc2)NC(=O)[C@@H](Cc2ccccc2)NC(=O)CC2(CCCCC2)SSC[C@@H](C(=O)N2CCC[C@H]2C(=O)N[C@@H](CCCN=C(N)N)C(=O)NCC(N)=O)NC(=O)[C@H](CC(N)=O)NC1=O showed an ED (Rattus norvegicus [8]) of 2.4 nM/kg, a Kb (Rattus norvegicus [10]) of 30.2 nM and an ED (Rattus norvegicus [1]) of 0.77 nM/kg. The ED (Rattus norvegicus [2]) was 1.4 nM/kg, the Kb (Rattus norvegicus [4]) was 20 nM and the Kb (Rattus norvegicus [5]) was 11 nM. The Kb (Rattus norvegicus [7]) was 18.6 nM.
Molecule CC[C@H](C)[C@@H]1NC(=O)[C@H](Cc2ccccc2)NC(=O)[C@@H](Cc2ccccc2)NC(=O)CC2(CCCCC2)SSC[C@@H](C(=O)N2CCC[C@H]2C(=O)N[C@@H](CCCN=C(N)N)C(=O)NCC(N)=O)NC(=O)[C@H](CC(N)=O)NC1=O ([dF]FINCPRG-NH2; linker N-5 via X1) has an ED (Rattus norvegicus [8]) of 5.8 nM/kg, a Kb (Rattus norvegicus [10]) of 77.6 nM and an ED (Rattus norvegicus [1]) of 0.46 nM/kg. It also gave an ED ratio [9] of 13, an ED (Rattus norvegicus [2]) of 0.99 nM/kg and an ED ratio [3] of 2.2. It also gave a Kb (Rattus norvegicus [4]) of 13.8 nM, a Kb (Rattus norvegicus [5]) of 5.75 nM and a Kb (Rattus norvegicus [6]) of 6.46 nM. It also gave a Kb (Rattus norvegicus [7]) of 9.12 nM.
For NC(=O)CNC(=O)[C@H](CCCN=C(N)N)NC(=O)[C@@H]1CCCN1C(=O)[C@@H]1CSSC2(CCCCC2)CC(=O)N[C@H](Cc2ccccc2)C(=O)N[C@@H](Cc2ccccc2)C(=O)N2CCC[C@H]2C(=O)N[C@@H](CC(N)=O)C(=O)N1, the ED (Rattus norvegicus [11]) was “Partial agonist”, the ED (Rattus norvegicus [12]) was “Partial agonist” and the Kb (Rattus norvegicus [6]) was 3720 nM. It also gave a Kb (Rattus norvegicus [7]) of 1740 nM.
NC(=O)CNC(=O)[C@H](CCCN=C(N)N)NC(=O)[C@@H]1CCCN1C(=O)[C@@H]1CSSC2(CCCCC2)CC(=O)N[C@H](Cc2ccccc2)C(=O)N[C@@H](Cc2ccccc2)C(=O)N[C@@H](Cc2ccc(O)cc2)C(=O)N[C@@H](CC(N)=O)C(=O)N1 gave an ED (Rattus norvegicus [1]) of ~178 nM/kg, an ED (Rattus norvegicus [2]) of 22 nM/kg and an ED ratio [3] of 0.12. It also gave a Kb (Rattus norvegicus [4]) of 263 nM, a Kb (Rattus norvegicus [5]) of ~2690 nM and a Kb (Rattus norvegicus [6]) of 37.2 nM. It also gave a Kb (Rattus norvegicus [7]) of 20.9 nM.
NC(=O)CNC(=O)[C@H](CCCN=C(N)N)NC(=O)[C@@H]1CCCN1C(=O)[C@@H]1CSSC2(CCCCC2)CC(=O)N[C@H](Cc2ccccc2)C(=O)N[C@@H](Cc2ccccc2)C(=O)N[C@@H](Cc2ccccc2)C(=O)N[C@@H](CC(N)=O)C(=O)N1 showed an ED (Rattus norvegicus [1]) of 65 nM/kg, an ED (Rattus norvegicus [2]) of 25 nM/kg and an ED ratio [3] of 0.5. For the same molecule, the Kb (Rattus norvegicus [4]) was 355 nM, the Kb (Rattus norvegicus [5]) was 851 nM and the Kb (Rattus norvegicus [6]) was 21.4 nM. For the same molecule, the Kb (Rattus norvegicus [7]) was 26.9 nM.
